17 compounds from ChEMBL document CHEMBL5120949, “Optimization of Covalent MKK7 Inhibitors via Crude Nanomole-Scale Libraries” (J Med Chem, 2022) can be followed below.

In brackets after ≈: the same amount, converted by molar mass.

Data set [1] deals with T1, Dual specificity mitogen-activated protein kinase kinase 7 (Homo sapiens) (UniProt O14733).
T1 sequence (whole entry): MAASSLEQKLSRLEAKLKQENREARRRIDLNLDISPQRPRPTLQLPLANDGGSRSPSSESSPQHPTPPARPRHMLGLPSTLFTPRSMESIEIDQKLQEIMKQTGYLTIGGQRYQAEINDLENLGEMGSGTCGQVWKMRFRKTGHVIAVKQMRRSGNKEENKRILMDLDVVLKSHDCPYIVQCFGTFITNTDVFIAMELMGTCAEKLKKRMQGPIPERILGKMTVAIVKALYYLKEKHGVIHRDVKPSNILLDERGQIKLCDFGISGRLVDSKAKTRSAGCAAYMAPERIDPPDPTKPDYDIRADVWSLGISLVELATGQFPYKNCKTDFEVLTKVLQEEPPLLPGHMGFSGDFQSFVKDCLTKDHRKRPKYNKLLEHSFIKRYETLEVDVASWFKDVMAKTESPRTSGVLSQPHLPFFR
Briefly: Binding affinity to N-terminal 6XHis-tagged recombinant MKK7 (117 to 423 residues) (unknown origin) assessed as protein labelling at 2 uM measured for 10 mins by LC/MS analysis relative to control.

Data set [2] deals with T1, Dual specificity mitogen-activated protein kinase kinase 7 (Homo sapiens). Briefly: Inhibition of N-terminal 6XHis-tagged recombinant MKK7 (117 to 423 residues) in human U2OS cells assessed as reduction in JNK phosphorylation level at 13.8 uM incubated for 2 hrs by ICW detection method relative to control. The format is cell-based. Put shortly: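 U2OS cells plated on fibronectin-coated 384-well plates, 24 h. Crude CuAAC reaction mixtures diluted in PBS and given to cells at 13.89 μM final for 2 h. 0.2 M sorbitol added 40 min before fixation. Cells fixed, permeabilized and immunostained for phospho-JNK T183/Y185. The 800 nm signal was normalized to CellTag700 and compared with control wells.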

In data set [3] the target is T2, Dual specificity mitogen-activated protein kinase kinase 7 (Homo sapiens, UniProt O14733).
T2 sequence (O14733 whole entry): T1 sequence (whole entry)
Briefly: Inhibition of N-terminal 6XHis-tagged recombinant MKK7 (117 to 423 residues) in human U2OS assessed as reduction in c-Jun phosphorylation level incubated for 80 mins by Western blot analysis. The format is cell-based. Put shortly: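 U2OS cells in six-well plates, media changed, then exposed to compound in 0.1% DMSO for 80 min. Sorbitol added to 0.2 M for 40 min. Lysates (35 μg protein) run on western blot against p-c-Jun (Ser63), with GAPDH as loading control. Bands quantified and EC50 taken from a sigmoidal dose–response fit with top fixed at 1 and bottom at 0.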
Background: Immunoblotting shows a protein as a band on a membrane.

Data set [4] in a line: Stability of the compound in human plasma assessed as parent compound remaining. The class given is ADME, cell-free.
Data set [5] is described as follows: Kinetic solubility of compound.
Data set [6] is described as follows: Apparent permeability across apical to basolateral side in human Caco2 cells. The note with it: Caco-2. (In general: Caco-2 monolayers are a common model of the intestinal barrier.)
Data set [7] in a line: Metabolic stability in human liver microsomes assessed as intrinsic clearance measured after 60 mins. (In general: Liver microsomes are vesicles of endoplasmic reticulum, rich in cytochrome P450 enzymes.)

With `C=CC(=O)Nc1cc(C(=O)NCc2cn(-c3ccc(F)c(Cl)c3)nn2)cc(-c2n[nH]c3ccccc23)c1`, in data set [1], the Activity is over 70%.
As usually defined, the inhibition is the relative decrease from the control value, in per cent. As to `C=CC(=O)N1CCC[C@@H](n2nc(-c3cn(-c4ccc(OC)cc4)nn3)c3c(N)ncnc32)C1`, the inhibition in data set [2] was determined as 65%. For the same compound, in data set [1], the Activity is over 70%.
`C#CCNC(=O)c1cc(NC(=O)C=C)cc(-c2n[nH]c3ccccc23)c1`: the Activity in data set [1] was 2%.
For orientation: EC50 means the concentration that produces a half-maximal response. With `C=CC(=O)N1CCC[C@@H](n2nc(-c3cn(-c4cc(Br)ccc4O)nn3)c3c(N)ncnc32)C1`, in data set [2], the inhibition amounted to 65%. For the same compound, the Activity in data set [1] was over 70%. Moreover, in data set [3], the EC50 was over 0.9 µM.
For `C#Cc1nn([C@@H]2CCCN(C(=O)C=C)C2)c2ncnc(N)c12`, the inhibition in data set [2] was 65%. In data set [1], the Activity is over 70%.
The corresponding values for `C=CC(=O)N1CCC[C@@H](n2nc(-c3cn(-c4ccc(CO)c(F)c4)nn3)c3c(N)ncnc32)C1` are 65% and over 70%.
For `C=CC(=O)N1CCC[C@@H](n2nc(-c3cn(CC(F)(F)c4ccc(Cl)cc4)nn3)c3c(N)ncnc32)C1`, the inhibition in data set [2] was found to be 65%. Further, the Activity in data set [1] was over 70%.
Take `C=CC(=O)Nc1cc(C(=O)NCc2cn(-c3ccccc3C)nn2)cc(-c2n[nH]c3ccccc23)c1`: the Activity in data set [1] was over 70%. Besides, in data set [3], the half-maximal effective concentration (EC50) is under 3 µM.
The term solubility (kinetic) denotes the concentration staying in solution when a stock, usually in DMSO, is diluted into the medium. The Papp A→B is how fast a substance crosses the layer from the apical side. Usually microsomal CLint stands for a measure of how fast metabolising enzymes remove a compound, apart from limits set by blood flow. Regarding `C=CC(=O)N1CCC[C@@H](n2nc(-c3cn(-c4ccc(C(C)=O)cc4)nn3)c3c(N)ncnc32)C1`, the Stability in data set [4] was 70%. This compound had a solubility (kinetic) in data set [5] of 8 µM (≈ 3.66 µg/mL). For the same compound, the inhibition in data set [2] came out at 65%. In data set [6], the Papp A→B worked out at 20 ×10⁻⁶ cm/s. For the same compound, the microsomal CLint at 1 h in data set [7] was determined as 154 µL/min/mg.
Consider `C=CC(=O)N1CCC[C@@H](n2nc(-c3cn(-c4ccc(Cl)cc4O)nn3)c3c(N)ncnc32)C1`, for which, in data set [2], the inhibition was found to be 65%. Moreover, the Activity in data set [1] was over 70%.
On the same counts, the results for `C=CC(=O)N1CCC[C@@H](n2nc(-c3cn(-c4ccc(Br)cc4)nn3)c3c(N)ncnc32)C1` are 65% and over 70%.
In the case of `C=CC(=O)N1CCC[C@@H](n2nc(-c3cn(CC(F)(F)c4ccccc4)nn3)c3c(N)ncnc32)C1`, in data set [2], the inhibition amounted to 65%.
Consider `C=CC(=O)N1CCC[C@@H](n2nc(-c3cn(CCc4ccccc4)nn3)c3c(N)ncnc32)C1`, for which, in data set [2], the inhibition amounted to 65%. For the same compound, in data set [1], the Activity was over 70%.
For the compound `C=CC(=O)Nc1cc(C(=O)NCc2cn([C@@H]3CCCC[C@H]3OC)nn2)cc(-c2n[nH]c3ccccc23)c1` (racemic), in data set [1], the Activity is over 70%.
Turning to `C=CC(=O)N1CCC[C@@H](n2nc(-c3cn(-c4ccc(C(=O)OC)cc4)nn3)c3c(N)ncnc32)C1`, in data set [2], the inhibition is 65%. For the same compound, the Activity in data set [1] was over 70%.
With `C=CC(=O)N1CCC[C@@H](n2nc(-c3cn(C[C@H](O)c4ccc(Br)cc4)nn3)c3c(N)ncnc32)C1`, in data set [2], the inhibition amounted to 65%. Also, the Activity in data set [1] is over 70%.
Consider `C=CC(=O)Nc1cc(C(=O)NCc2cn(C3CCC3)nn2)cc(-c2n[nH]c3ccccc23)c1`, for which the Activity in data set [1] was over 70%.
